Compound activity as filed in PubChem.
NR2E3 ag-1 = NR2E3 (human) agonism. Q9Y5X4. inhibition of corepressor binding, % at 4.78 µM. actives 0.12% (n = 320,000). GST-NR2E3/biotin-RetCOR TR-FRET, 1536-well. AID 2300;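 active means percent inhibition above the cutoff of mean plus 3 SD of all tested compounds, set per screening campaign, cut at about 20% in these data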
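Material – GST-tagged NR2E3 plus biotinylated RetCOR corepressor · Quantity – NR2E3 fusion 1.35 nM · Times – 5 h incubation at 4 °C · Medium – pH 7.5 Tris-based buffer · Technique – TR-FRET, Eu(K)-anti-GST donor, streptavidin-D2 acceptor, ex 340, em 617/671 nm · Benchmarks – high control biotin, low control 0.6% DMSO · Format – 1536-well plates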
PP1 counter = counter-screen for PP5 inhibitors: inhibitors of human PP1-alpha. purified PP1alpha, OMFP fluorescence. inhibition, % at 6.7 µM. actives 0.9% (n = 320,000);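 active means inhibition above the mean inhibition of all tested compounds plus 3 SD, computed separately for each screening campaign, cut at about 15% in these data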
Target sequence (P62136 whole entry, looked up): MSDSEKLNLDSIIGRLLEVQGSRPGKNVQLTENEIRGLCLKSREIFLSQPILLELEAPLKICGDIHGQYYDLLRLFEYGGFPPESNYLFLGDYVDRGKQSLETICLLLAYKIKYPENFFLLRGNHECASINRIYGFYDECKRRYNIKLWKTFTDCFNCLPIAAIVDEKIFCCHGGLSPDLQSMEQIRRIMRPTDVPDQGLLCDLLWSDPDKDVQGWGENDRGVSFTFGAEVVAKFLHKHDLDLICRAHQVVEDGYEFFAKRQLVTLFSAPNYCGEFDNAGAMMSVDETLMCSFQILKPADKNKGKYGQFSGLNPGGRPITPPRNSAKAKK
PP5 inh = blocks human protein phosphatase 5 activity. inhibition, % at 6.7 µM. actives 0.18% (n = 320,000). AID 1987. purified PP5c, OMFP substrate fluorescence. P53041;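 active means inhibition above the campaign's mean inhibition across all tested compounds plus 3 SD, cut at about 9.5% in these data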
NR2E3 ag-2 = agonists of human NR2E3 nuclear receptor; Q9Y5X4; CHO-S Gal4-NCOR/VP16-NR2E3 two-hybrid, luciferase; inhibition of corepressor binding, % at 3.98 µM; actives 0.35% (n = 360,000); AID 602229;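 active means inhibition above the mean of all tested compounds plus 3 SD, cut at about 70% in these data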;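 further: higher means lower luciferase signal from less NR2E3 corepressor binding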
PP5 inh confirm = confirmation of human PP5 phosphatase inhibitors. shares compounds with PP5 inh. inhibition, % at 6.7 µM. AID 2331. Purified PP5, fluorogenic phosphatase substrate, fluorescence. actives 22% (n = 460); in the data active means inhibition above about 9.5%
PP1 inh counter = inhibits human PP1 phosphatase in PP5 counter-screen. shares compounds with PP5 inh. PP1 enzyme, fluorescent phosphatase substrate. inhibition, % at 6.7 µM. actives 4% (n = 460). AID 2355; in the data active means inhibition above about 16%
Of the large screens only hits and unclear results are named; the others gave an inactive call (follow-up assays come after a bar, where shown). This is a sample that favours compounds with a hit; in the whole collection about 1.3% have one here.

CCN(c1ccccc1)S(=O)(=O)c1ccc(Cl)c(NC(=O)CN(C)C2CCN(C)CC2)c1	none
CN1C=CC=C/C1=C1\SC(=S)N(C2CCCCC2)C1=O	PP5 inh 9.7 | PP5 inh confirm inactive | PP1 inh counter inactive
COc1ccc(N=C2S/C(=C\c3ccc(OC(C)C(=O)O)c(OC)c3)C(=O)N2CCc2c[nH]c3ccccc23)cc1 (centres undefined)	none (no result: NR2E3 ag-1, PP1 counter, PP5 inh)
CCCc1cc2c(cc1NS(=O)(=O)c1ccc(CCNC(C)=O)cc1)OCO2	PP5 inh 11 | PP5 inh confirm inactive | PP1 inh counter inactive
CNc1nc(Oc2cccc(F)c2)c2sccc2n1	none (no result: NR2E3 ag-1, PP1 counter, PP5 inh)
CN(Cc1cnn(Cc2ccccc2)c1)C(=O)CN=C1NS(=O)(=O)c2ccccc21	none
CCCc1ccc(Oc2cn[nH]c2-c2ccc(O)cc2O)cc1	PP5 inh 10.0 | PP5 inh confirm inactive | PP1 inh counter inactive
O=C(NC1CCCc2c1cnn2-c1ccc(F)cc1F)c1ccccn1 (centres undefined)	none
CCN(CC)S(=O)(=O)c1cc(C(=O)Nc2nncs2)c(Cl)cc1Cl	PP5 inh 11 | PP5 inh confirm inactive | PP1 inh counter inactive
Nc1nc2c(ncn2C2C[C@H](O)[C@@H](CO)O2)c(=O)[nH]1 (some centres undefined)	none
CCCCCCCC(=O)OCC(=O)[C@@]1(O)CC[C@H]2[C@@H]3CCC4=CC(=O)CC[C@]4(C)[C@H]3[C@@H](O)C[C@@]21C	PP5 inh 11 | PP5 inh confirm inactive | PP1 inh counter inactive
O=C(c1cccc(C(F)(F)F)c1)N1CCC(O)(CS(=O)(=O)Cc2ccccc2Cl)CC1	PP5 inh 11 | PP5 inh confirm inactive | PP1 inh counter inactive
Cc1ccc(-c2ccc(/C=N\n3cnnc3)o2)c(Br)c1	PP5 inh 11 | PP5 inh confirm inactive | PP1 inh counter inactive
Cc1cc(N2C(=O)C(O)=C(C(=O)c3cccs3)C2c2ccccc2)no1 (centres undefined)	none
CCOC(=O)c1c(C)[nH]c(C)c1C(=O)COC(=O)/C=C/c1cccc(C(F)(F)F)c1	PP5 inh 11 | PP5 inh confirm inactive | PP1 inh counter inactive
O=c1c2cc(N3CCOCC3)ccc2[nH]c(=S)n1Cc1ccco1	PP5 inh 10 | PP5 inh confirm inactive | PP1 inh counter inactive
COc1ccc(-c2n[nH]c(C)c2-c2ccc(Cl)cc2)c(O)c1OC	PP5 inh 10 | PP5 inh confirm inactive | PP1 inh counter inactive
O=S(=O)(c1ccc(Br)s1)n1cccn1	PP5 inh 12 | PP5 inh confirm inactive | PP1 inh counter inactive
CC(C)C[C@H]1CN=C(Nc2ccccc2)N1CCCCc1ccccc1	PP5 inh 46 | PP5 inh confirm inactive | PP1 inh counter inactive
Cc1cc(C(=O)N(C2CCCCC2)C2CCCCC2)no1	PP5 inh 9.7 | PP5 inh confirm inactive | PP1 inh counter inactive
Cc1ccc(NS(=O)(=O)c2ccc3c(c2)n(C)c(=O)n3C)cc1	none
COc1ccc(NC(=O)NNS(=O)(=O)c2ccc(OC)c(OC)c2)c(OC)c1	none
O=C(CS(=O)(=O)c1ccc(Cl)c(Cl)c1)Nc1ccccc1Cl	PP5 inh 11 | PP5 inh confirm inactive | PP1 inh counter inactive
CC1CC(C)CN(C(=O)c2ccc3c(=O)n(Cc4ccc5c(c4)OCO5)c(=S)[nH]c3c2)C1 (centres undefined)	PP5 inh 11 | PP5 inh confirm inactive | PP1 inh counter inactive
CCN(CC(=O)Nc1ccc(NC(C)=O)cc1)CC(=O)Nc1ccc(Cl)c(Cl)c1	none
CCn1c(=O)c([N+](=O)[O-])c(N2CCSCC2)c2ccccc21	none
O=S(=O)(NCc1cccs1)c1ccc(Br)cc1	none
CC(C)(C)P(=O)(CO)c1ccccc1 (centres undefined)	PP5 inh 11 | PP5 inh confirm inactive | PP1 inh counter inactive
Cc1cc(C(=O)CSc2nc3ccccc3c(=O)[nH]2)c(C)n1CC1CCCO1 (centres undefined)	PP5 inh 15 | PP5 inh confirm inactive | PP1 inh counter inactive
Cc1ccc(OCCn2cc(/C=N/NC(=O)c3ccncc3)c3ccccc32)cc1	PP5 inh 9.9 | PP5 inh confirm inactive | PP1 inh counter inactive
CC(C)COC(=O)NCCCOC(=O)Nc1ccccc1	none
CO/N=C/c1ccc(Sc2ccccc2)c([N+](=O)[O-])c1	none
CCCOC(=O)c1c(-c2ccc(C)cc2C)csc1NC(=O)C1C2CCC(O2)C1C(=O)O (centres undefined)	PP5 inh 11 | PP5 inh confirm inactive | PP1 inh counter inactive
O=c1c2ccc(Cl)cc2[nH]c(=S)n1Cc1cccnc1	PP5 inh 11 | PP5 inh confirm inactive | PP1 inh counter inactive
O=C(CC1C(=O)NCCN1C(=O)Nc1ccc(F)cc1)Nc1ccc(F)cc1 (centres undefined)	PP5 inh 9.7 | PP5 inh confirm inactive | PP1 inh counter inactive
C=CCN1C=C2C(=O)C(C)(OC(=O)CCC(=O)OC)C(=O)C(Br)=C2C=C1c1ccc(OC)cc1 (centres undefined)	PP5 inh 12 | PP5 inh confirm 38 | PP1 inh counter 18
O=C(N1CCOCC1)N1CCN(C(c2ccccc2)c2ccccc2)CC1	PP5 inh 10 | PP5 inh confirm inactive | PP1 inh counter inactive
Cn1ncc(Cl)c1C(=O)N1CCN(c2ccccc2)CC1	none
COc1ccccc1CCC(=O)NNC(=O)c1ccccc1	none
O=[N+]([O-])c1cccc(S(=O)(=O)[N-]c2nc3ccccc3nc2-n2cc[n+](Cc3ccccc3)c2)c1	PP5 inh 13 | PP5 inh confirm inactive | PP1 inh counter inactive
c1cncc(CN2CCN(c3cc(-c4cnc5ccccc5c4)nc4ccnn34)CC2)c1	none (no result: NR2E3 ag-1, PP1 counter, PP5 inh)
COc1ccc(-c2csc(NC(=O)c3ccccc3S(C)(=O)=O)n2)cc1	PP5 inh 11 | PP5 inh confirm inactive | PP1 inh counter inactive
CCOC(=O)COc1ccc(S(=O)(=O)NCc2ccncc2)cc1	none
CCOC(=O)c1c(NC(=O)C2C3CCC(O3)C2C(=O)O)sc2c1CCC(CC)C2 (centres undefined)	PP5 inh 14 | PP5 inh confirm inactive | PP1 inh counter inactive
COc1cccc(-c2cnc(C(O)c3ccc(Cl)c(F)c3)[nH]2)c1 (centres undefined)	none (no result: NR2E3 ag-1, PP1 counter, PP5 inh)
O=C(Nc1ccc(S(=O)(=O)N2CCOCC2)cc1)c1ccc(S(=O)(=O)N2CCOCC2)cc1	none
CCOC(=O)[C@]12CCC=C1N(Cc1ccc(Cl)cc1Cl)C(=O)[C@H](CC(=O)N1CCC(c3ccccc3)CC1)C2	none (no result: NR2E3 ag-1, PP1 counter, PP5 inh)
CCCOC(=O)c1ccc(Oc2c(-c3ccc(O)cc3O)n[nH]c2C)cc1	PP5 inh 16 | PP5 inh confirm inactive | PP1 inh counter inactive
O=C(Nc1ccccc1C(=O)N1CCOCC1)C1CC(=O)N(C2CCCC2)C1 (centres undefined)	PP5 inh 13 | PP5 inh confirm inactive | PP1 inh counter inactive
CCN(CC(=O)Nc1ccc(NC(C)=O)cc1)CC(=O)Nc1cccc(Cl)c1	PP5 inh 9.8 | PP5 inh confirm inactive | PP1 inh counter inactive
O=C(c1ccc(C(F)(F)F)cc1)c1c[nH]c(C(=O)NCCCn2ccnc2)c1	PP5 inh 12 | PP5 inh confirm inactive | PP1 inh counter inactive
